Screening data from PubChem BioAssay.
MrgX1 allo act = human MrgX1 positive allosteric modulation, primary screen | Q96LB2 | MrgX1-HEK293, Fluo-4 calcium flux, FDSS; stronger effect = higher value | B-score at 10 µM | 310,000 tested, 0.63% active | AID 588675;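 active = plate-corrected calcium response at least 3 library SD above typical, normal starting fluorescence, not activating the receptor alone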;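 also: compound read alongside a low EC10 to EC30 dose of BAM8-22 agonist; peak minus trough fluorescence over baseline measured at the second addition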
Target sequence (Q96LB2 whole entry, looked up): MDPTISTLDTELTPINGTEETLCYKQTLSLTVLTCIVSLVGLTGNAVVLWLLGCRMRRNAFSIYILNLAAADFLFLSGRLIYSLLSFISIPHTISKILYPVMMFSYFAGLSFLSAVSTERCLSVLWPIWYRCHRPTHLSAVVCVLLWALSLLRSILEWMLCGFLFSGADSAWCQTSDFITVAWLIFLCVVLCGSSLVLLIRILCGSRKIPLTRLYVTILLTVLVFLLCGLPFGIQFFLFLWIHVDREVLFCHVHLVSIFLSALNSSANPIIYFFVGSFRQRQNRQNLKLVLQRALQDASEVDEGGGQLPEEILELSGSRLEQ
MrgX1 agonist = human MrgX1 receptor agonism, primary screen; MrgX1-HEK293 cells, Fluo-4 calcium fluorescence, agonist mode; stronger effect = higher value; B-score at 10 µM; 310,000 tested, 0.44% active;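 active = calcium response B-score plate-corrected fluorescence ratio at least 3 library SD, with starting fluorescence B-score inside 5 SD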
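System – MrgX1-expressing HEK293 cells · Incubation – cells plated overnight, dye loaded 0.5 h 37 °C, 0.5 h room temperature · Technique – kinetic Fluo-4 NW fluorescence of intracellular calcium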
RGS4 block = inhibitors of human RGS4 | P49798 | HEK293 M3R/RGS4 inducible, Fluo-4 calcium flux; stronger effect = higher value; triggered by carbachol at its EC20 | B-score at 10 µM | 310,000 tested, 0.45% active | AID 463165;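 active = B-score, a plate-corrected calcium signal, over three deviations above library mean, with baseline fluorescence within five deviations of library mean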;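 also: RGS4 expression induced by doxycycline in cells with stable M3 receptor; B-score is computed from the integrated fluorescence ratio over baseline after carbachol; higher B-score means a larger calcium signal and so more RGS4 inhibition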
Target sequence (P49798 whole entry, looked up): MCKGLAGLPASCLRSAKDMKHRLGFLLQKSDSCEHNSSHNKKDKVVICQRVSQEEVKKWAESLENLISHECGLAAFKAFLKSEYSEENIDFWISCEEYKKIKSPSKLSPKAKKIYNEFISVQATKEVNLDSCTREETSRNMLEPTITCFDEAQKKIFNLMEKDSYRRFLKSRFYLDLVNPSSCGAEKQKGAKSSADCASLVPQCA
MrgX1 antag = human MrgX1 receptor antagonism, primary screen | Q96LB2 | MRGX1-HEK293 calcium flux, Fluo-4, BAM8-22 antagonism; stronger effect = lower value | B-score at 10 µM | 310,000 tested, 1.3% active;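 active = calcium-response B-score plate-corrected more than 3 library SD below zero, starting fluorescence within 5 deviations, no agonist response on first addition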;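 also: peak minus trough fluorescence over baseline after final BAM8-22 challenge near maximal dose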
RGS4 act = RGS4 potentiation or activation; HEK293 M3R/inducible RGS4, carbachol calcium flux Fluo4; stronger effect = lower value; B-score at 10 µM; 310,000 tested, 0.92% active; AID 463111;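 active = B-score of the integrated calcium signal more than 4 SD below the library mean, with starting fluorescence not abnormally high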;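 also: negative B-score means reduced calcium response which marks RGS4 activation or potentiation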
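Assay system: HEK293 FlpIn-TREx cells, stable M3R, doxycycline-inducible RGS4 / Probe or stimulus: carbachol, ECmax concentration / Times: overnight RGS4 induction, 30 min dye load 37 °C, 20 min compound RT / Signal: kinetic calcium fluorescence imaging with Fluo4-AM dye, 2 µM / Measure: Agonist-evoked peak-minus-minimum fluorescence over baseline, integrated ratio, B score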
RGS4 inh valid = RGS4 inhibitor validation | shares compounds with RGS4 block | HEK293 M3R/RGS4, carbachol calcium Fluo-4 fluorescence; carbachol added at its EC20; 0 = buffer wells, 100 = carbachol control | calcium response, % at 10 µM | 1,700 tested, 65% active | AID 492999;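 active = duplicate-averaged calcium response above the buffer-only control mean plus 5 SD of those controls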;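 also: integrated fluorescence ratio F max minus min over baseline F0; higher response in RGS4-induced cells means RGS4 inhibition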
M3R Ca ctr = non-induced cell nonspecific activity of RGS4 inhibitors. 1,900 tested, 20% active. activity (percent), % at 10 µM. AID 493000. shares compounds with RGS4 block. HEK293 M3R non-induced, carbachol calcium Fluo-4; submaximal (EC20) carbachol stimulus; buffer wells 0%, carbachol control wells 100%; call rule not given here;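 also: RGS4 induction absent so cells express M3R without RGS4; higher means more calcium signal and flags a non-specific hit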
M3R basal Ca ctr = signal in non-induced cells without carbachol, RGS4 inhibitor counter-screen | HEK293 M3R/RGS4 non-induced, Fluo-4 calcium, no carbachol; normalised: buffer wells 0%, carbachol wells 100% | calcium response (agonist-mode artifact), % at 10 µM | shares compounds with RGS4 block | AID 493001 | 1,900 tested, 22% active;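 active = duplicate-averaged calcium rise in uninduced cells above buffer wells' mean plus 5 SD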
MrgX1 ag confirm = human MrgX1 agonism, re-confirmation screen | MrgX1-HEK293, Fluo-4 calcium fluorescence, FDSS | activation, % at 10 µM | AID 602412 | 600 tested, 78% active | shares compounds with MrgX1 agonist;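 active = calcium signal rise, corrected for plate position, at least 3 library SD high, with starting brightness within 5 such deviations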; also: reference of the scale not given here
MrgX1 PAM conf = confirmation of human MrgX1 receptor positive allosteric modulators; shares compounds with MrgX1 allo act; MrgX1-HEK293, Fluo-4 calcium fluorescence, FDSS; activation (ratio percentage), % at 10 µM; 1,200 tested, 13% active;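 active = ratio at least 3 SD above the weak peptide control, stable starting fluorescence, no direct agonism earlier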;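 also: compound followed by low BAM8-22 agonist challenge near EC20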
MrgX1 antag conf = reconfirmed antagonist of human MrgX1 receptor signaling. shares compounds with MrgX1 antag. MrgX1-HEK293, BAM8-22 calcium flux, Fluo-4; stronger effect = lower value. remaining BAM8-22 calcium response % of control (stronger effect = lower value), % at 10 µM. 2,300 tested, 19% active. AID 602420;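 active = remaining agonist calcium response no higher than 100% minus 3 SD of agonist-only control wells, with starting fluorescence near control levels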;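 also: agonist BAM8-22 given at a near maximal EC90 to ECmax level; peak minus minimum fluorescence divided by baseline after agonist addition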
HEK293 Ca flux = activity in parental HEK293 cells lacking MrgX1; shares compounds with MrgX1 antag; Fluo-4 calcium fluorescence, FDSS; fluorescence ratio F(max-min)/F0 at 10 µM; 4,000 tested, 2% active;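 active = duplicate-averaged calcium fluorescence ratio at least three times the standard deviation of buffer wells, a nonspecific response in parental cells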
HEK293 Ca counter = activity in parental HEK293 cells without MrgX1 | fluorescence ratio F(max-min)/F0 at 10 µM | 4,000 tested, 0.4% active | shares compounds with MrgX1 antag | AID 624114 | parental HEK293 calcium flux, Fluo-4 fluorescence ratio; stronger effect = higher value;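 active = calcium fluorescence ratio, averaged over duplicates, at least 3 SD of the buffer-well ratio, meaning a nonspecific response in receptor-free cells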;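 also: untransfected parental HEK293 lacking MrgX1 used as counterscreen for MrgX1 allosteric activators; fluorescence change taken during the second addition on a kinetic imager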
HEK293 Ca cntr2 = counter-screen for MrgX1 activators: effect in parental HEK293 cells; 4,000 tested, 8.7% active; Fluo-4 calcium fluorescence (FDSS); stronger effect = higher value; shares compounds with MrgX1 antag; fluorescence ratio F(max-min)/F0 at 10 µM;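 active = calcium fluorescence ratio at least three times the spread of buffer wells, meaning a non-specific response in parental cells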
* hit, by the source's call; i = inactive; . = no result shown. Only some compounds are listed: those with a hit (about 3.5% of all), similar ones and a draw of the others.

SMILES | MrgX1 allo act | MrgX1 agonist | RGS4 block | MrgX1 antag | RGS4 act | RGS4 inh valid | M3R Ca ctr | M3R basal Ca ctr | MrgX1 ag confirm | HEK293 Ca flux | HEK293 Ca counter | HEK293 Ca cntr2 | others
COc1ccc(C)cc1S(=O)(=O)N1CCCC(C(=O)N2CCOCC2)C1 (stereo not drawn) | i | i | i | i | i | i | i | i | . | . | . | .
CCOC(=O)N1CCC(N2Cc3cccc(C(=O)NCC4CCN(CC(C)C)C4)c3C2=O)CC1 (stereo not drawn) | i | i | . | i | . | . | . | . | . | . | . | .
CCOC(=O)N1CCC(NS(=O)(=O)c2ccc(C)cc2)CC1 | 8.2* | i | i | i | i | . | . | . | . | i | i | i | MrgX1 PAM conf=i
O=C(O)C1C(C(=O)Nc2ccc(Cl)cc2)C2C=CC1C21CC1 (stereo not drawn) | i | 32* | i | i | i | . | . | . | i | i | i | i
O=C(CCc1ccccc1)Nc1nc2n(n1)C(c1ccccc1)CC(=O)N2 (stereo not drawn) | 21* | i | i | i | i | . | . | . | . | i | i | i | MrgX1 PAM conf=i
C=CCOC(=O)C1=C(C)OC(N)=C(C#N)C1c1ccccc1F (stereo not drawn) | i | 27* | i | i | i | . | . | . | 173%* | i | i | i
COc1ccnc(CSC(N)=Nc2ccccc2C(F)(F)F)c1 | i | 33* | i | i | i | . | . | . | 102%* | i | i | i
Cc1ccc(SCc2[nH]nc3c2C(c2ccco2)C(C#N)=C(N)O3)cc1 (stereo not drawn) | i | 40* | i | i | i | . | . | . | 161%* | i | i | i
CCN(CC)c1ccc(Nc2cc3n(c(=O)n2)CCc2cc(OC)c(OC)cc2-3)cc1 | i | i | i | -11* | i | . | 50%* | i | . | i | i | i | MrgX1 antag conf=i
C[N+](C)(C)C/C=C1/COCO1 | i | 67* | 7.3* | i | -9.1* | 14%* | i | 386%* | 328%* | i | i | 67*
Cc1c(Cl)ccc2c1NC(=O)[C@]21N[C@@H](Cc2ccccc2)[C@H]2C(=O)N(c3ccc(F)cc3)C(=O)[C@H]21 | i | 27* | 4.9* | i | i | 27%* | i | 20%* | i | i | i | i
Cc1sc2nc(CN3CCC(C)CC3)nc(Cl)c2c1C | i | i | i | i | i | . | . | . | . | . | . | .
O=C1c2ccccc2S(=O)(=O)c2cc(C(=O)N(c3ccccn3)c3ccccn3)ccc21 | i | 41* | 4.9* | i | i | 14%* | 34%* | 135%* | 653%* | i | i | 126*
O=C1C(Cl)=C(NS(=O)(=O)c2ccc([N+](=O)[O-])cc2)C(=O)c2ccccc21 | 21* | i | 8.5* | i | i | 42%* | i | i | . | i | i | i | MrgX1 PAM conf=14%*
CC(C)c1ccc(NC(=O)C(c2ccccc2)N(Cc2ccco2)C(=O)CC2NC(=O)NC2=O)cc1 (stereo not drawn) | i | i | i | i | i | . | . | . | . | . | . | .
CCOc1ccc(NCc2nnc(SCc3ccc(Cl)cc3)n2-c2ccccc2)cc1 | i | i | i | i | i | . | i | i | . | . | . | .
O=C(CCN1CCc2ccccc2CC1)c1ccc2c(c1)OCCO2 | i | 38* | 13* | i | i | 20%* | i | 26%* | 136%* | i | i | i
COC(=O)c1ccc(C(=O)Nc2nnc(-c3cccnc3)o2)cc1 | i | i | i | i | i | . | . | . | . | . | . | .
COc1ccc(C2=Nn3c(nnc3-c3ccncc3)SC2)cc1OC | 8.2* | i | 5.2* | i | i | 9.0%* | i | i | . | i | i | i | MrgX1 PAM conf=i
CCOC(=O)C1=C(O)/C(=C\c2cccc(OC)c2)N=C1C | i | 32* | 14* | i | i | 47%* | i | i | 158%* | i | i | i
COc1ccc(C2=Nn3c(nnc3-c3cccnc3)SC2)cc1OC | i | i | i | i | i | i | i | i | . | . | . | .
CN1CCN(C(=O)/C(=C/c2cccc([N+](=O)[O-])c2)NC(=O)c2ccccc2)CC1 | i | i | i | i | i | . | . | . | . | . | . | .
COc1cc(C(C[N+](=O)[O-])c2c(-c3ccccc3)cc3ccccn23)cc(OC)c1OC (stereo not drawn) | i | i | i | i | i | . | i | i | . | . | . | .
COc1ccc(S(=O)(=O)/N=C2/NC(=O)/C(=C\c3cc(OC)c(OC)cc3[N+](=O)[O-])S2)cc1 | i | i | i | i | i | i | i | i | . | . | . | .
COc1cc(C2(c3ccc(O)c(OC)c3)C(=O)Nc3c(C)cc(Br)cc32)ccc1O | i | i | 12* | -4.6* | i | 43%* | i | 25%* | . | i | i | i | MrgX1 antag conf=83%*
O=c1[nH]c(/C=C/c2ccc([N+](=O)[O-])cc2)c([N+](=O)[O-])c(=O)[nH]1 | i | i | i | i | i | i | i | i | . | . | . | .
COc1ccc(Nc2nc(N)nc(CSc3nnc(N)s3)n2)cc1 | i | i | i | i | i | . | . | . | . | . | . | .
COc1cc(CNc2ccc(N3CCCC3)cc2)cc(Cl)c1OC | i | i | i | -6.1* | i | . | 33%* | i | . | i | i | i | MrgX1 antag conf=i
CC(=O)NCc1ccc(C(=O)CCl)cc1 | i | 35* | 6.7* | i | i | 40%* | i | 9.5%* | 197%* | i | i | i
